According to article PMC8892239 (EFSA Journal, 2022):
Converted amounts (≈) assume the structure as drawn. “And” between values parts separate entries of the source, which are not always exact repeats. Equal values may be shown once. Read-outs that look alike come from different tables or passages of the source.

Columns and labels:
[1] = Stability of EQ in a vitamin/mineral premixture; assay type: physicochemical; conditions: premixture with 5% EQ
[2] = Stability of EQ in complete feed for chickens for fattening; assay type: physicochemical; conditions: 50, 150 or 500 mg EQ/kg feed
weaned piglets = assay: Tolerance study in weaned piglets; assay type: in vivo
Outline: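 128 piglets (Pietrain × crossbred, both sexes) entered the study at 28 days old and 8.1 kg. They were housed four per pen (two males, two females) in 32 pens and acclimatised for 6 days. Four mash diets were fed: 0, 50, 150 or 300 mg/kg feed, with eight replicate pens per diet.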

laying hens = assay: Tolerance study in laying hens; assay type: in vivo, HyLine Brown layers; conditions: 50 mg ethoxyquin/kg feed
dairy cows = assay: 36-day feeding study with lactating cows; assay type: in vivo, Holstein cows; conditions: up to 10× the maximum recommended level, fed for 36 days
[3] = Residues of EQ and metabolites/TPs in piglet tissues; assay type: in vivo; conditions: piglets
Adsorption coefficient = assay type: physicochemical
Outline: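 Koc estimated under GLP per OECD 121 from the HPLC retention time of the test compound. Runs were done at pH 6.5 and at pH 2.5 because the compound ionises at soil-relevant pH.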

soil microflora = assay: Nitrogen Transformation Test, OECD 216
Outline: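 Soil nitrogen transformation test per OECD 216, assessed on day 28. An effect was judged as deviation from control, with 25% as the criterion. A maximum variation below 15% was the validity criterion.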

Eisenia andrei = assay: Earthworm reproduction test, OECD 222; assay type: in vivo; conditions: 56 days, nominal
Outline: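 GLP 56-day Eisenia andrei test per OECD 222. Eight nominal soil levels were used: 16, 29, 53, 95, 171, 309, 556 and 1,000 mg/kg soil DW. A solvent control was included. Four replicates per treatment, eight for the solvent control, 10 worms per replicate. Reproduction, mortality and growth were scored.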

terrestrial plants = assay: Seedling emergence and seedling growth test, OECD 208, three plant species; assay type: in vivo, Avena sativa, Brassica napus, Pisum sativum
Outline: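 Soil was spiked with the test compound; measured concentrations were checked against nominal. From 50% emergence in controls, emergence, survival and visible phytotoxicity were recorded weekly for 21 days. At the end, emergence, survival, shoot fresh weight and visible damage were recorded. Effect concentrations were derived from dose–response curves.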

Daphnia magna = assay: 48-h semi-static acute toxicity test, OECD 202; assay type: in vivo; conditions: read-out: 48h EC50 (immobilization)
Lumbriculus variegatus = assay: Water-sediment test, OECD 225, 28 days; assay type: in vivo
Outline: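 Lumbriculus variegatus test per OECD 225 in spiked artificial sediment, run for 28 days. Nominal levels were 18.8, 37.5, 75, 150, 300 and 600 mg/kg sediment DW, with four replicates each. An untreated control and a solvent control were run, six replicates each.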

Caenorhabditis elegans = assay: Sediment toxicity test, ISO 10872, 96 h; assay type: in vivo
Outline: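 GLP sediment test with Caenorhabditis elegans per ISO 10872. Sediment levels were 25.6, 64, 160, 400 and 1,000 mg/kg sediment DW, with four replicates per control and per concentration. Fertility, reproduction and growth were read 96 h after the nematodes were added.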

[4] = tested on: Pacific oyster Crassostrea gigas; assay: 24-h embryo-larval developmental test; assay type: in vivo; conditions: initially measured concentrations
[5] = Oxygen bomb method, feed for chickens for fattening; conditions: for induction period: basal feed 7 h
Beagle dogs = conditions: ref EFSA FEEDAP Panel, 2015, cited from earlier work
[6] = cited from earlier work; for Water solubility: ref EFSA, 2010
[7] = at 25°C; ref EFSA, 2010; cited from earlier work
[8] = at 22°C; ref EFSA, 2010; cited from earlier work
[9] = ref EFSA FEEDAP Panel, 2015; cited from earlier work
[10] = control feed (0 mg EQ/kg), 42 days, mean ± SD, LOQs as above

SMILES: CCOc1ccc2c(c1)C(C)=CC(C)(C)N2 [EQ, 6‐ethoxy‐1,2‐dihydro‐2,2,4‐trimethylquinoline]
- EQ disappeared ([1]; 90 days at 25°C, 60% RH): About 50%
- time to a similar (about 50%) decline of EQ ([1]; at 40°C): 8 days
- EQ losses ([2]; after 90 days at 40°C, 75% RH): about 80%
- EQ losses ([2]; after 90 days, ambient conditions): 30–50%
- zootechnical parameters (weaned piglets; 50, 150 or 300 mg/kg feed, 42 days): not different from those of the control group
- margin of safety (weaned piglets; maximum use level 50 mg ethoxyquin/kg feed): at least six
- margin of safety (laying hens): 10 ×
- effect on performance parameters (dairy cows): had no influence on the performance parameters
- residue in kidney ([3]; control feed (0 mg EQ/kg), 42 days, mean ± SD, LOQs 1.5 to 2 µg EQ, EQDM, metabolite A/kg, 0.5 µg EQI/kg): ˂ LOQ^( ^b ^)
- residue in muscle [3, 10]: ˂ LOQ
- residue in subcutaneous fat [3, 10]: ˂ LOQ
- residue in muscle ([3]; feed with 50 mg EQ/kg for 42 days, LOQs 1.5 to 2 µg EQ, EQDM, metabolite A/kg, 0.5 µg EQI/kg): ˂ LOQ
- Koc (used for Phase II exposure assessment) (Adsorption coefficient): 331 L/kg
- Log Koc (Adsorption coefficient; pH 2.5): 1.55
- estimated Koc (Adsorption coefficient; pH 2.5): 35
- Log Koc (Adsorption coefficient; pH 6.5): 2.52
- estimated Koc (Adsorption coefficient; pH 6.5): 331
- deviation from control (soil microflora; day 28, 10.70 mg test item/kg soil DW): < 25%
- effect on soil nitrogen transformation (soil microflora; day 28, highest tested concentration 10.70 mg test item/kg soil DW): no adverse effects
- LC50 (mortality) (Eisenia andrei): 693 mg test item/kg soil DW
- NOEC for biomass (Eisenia andrei): ≥ 556 mg test item/kg soil DW
- NOEC for mortality (Eisenia andrei): 556 mg test item/kg soil DW
- NOEC for reproduction (Eisenia andrei): 171 mg test item/kg soil DW
- concentration with statistically significant effects on shoot fresh weight (terrestrial plants; all species tested): 111 mg test item/kg soil DW
- EC10 (terrestrial plants; lowest calculated, 21 days): 55.8 mg test item/kg soil DW
- lowest calculated EC50 (terrestrial plants; shoot fresh weight, 21 days): 155 mg test item/kg soil DW
- EC50 (Daphnia magna): 2.48 µg/mL (≈ 11.4 µM)
- EC10 for total number of worms/reproduction and total biomass per replicate (Lumbriculus variegatus): 148 mg test item/kg sediment DW and 148 ^* mg test item/kg sediment DW
- NOEC for total number of worms and reproduction (Lumbriculus variegatus): 150 mg test item/kg sediment DW
- mortality (Lumbriculus variegatus; 300 mg/kg sediment DW): 50%
- mortality (Lumbriculus variegatus; 600 mg/kg sediment DW): 100%
- EC10 for fertility and growth (Caenorhabditis elegans): > 1,000 mg/kg sediment DW
- EC10 for reproduction (Caenorhabditis elegans): 727 mg/kg sediment DW
- NOEC for fertility, reproduction and growth (Caenorhabditis elegans): 400 mg/kg sediment DW
- 24-h NOEC (development) [4]: 2.9 mg/L
- induction period ([5]; 25 mg ethoxyquin/kg feed): 7.6 h
- protection factor ([5]; 50 mg ethoxyquin/kg feed): 1.46
- induction period ([5]; 50 mg ethoxyquin/kg feed): 9.9 h
- lowest NOAEL (Beagle dogs; dogs, based on hepatocellular necrosis): 2 mg/kg bw per day
- maximum potentially safe concentration in feeds for dogs (Beagle dogs): 11 mg/kg complete feed
- Water solubility ([6]; pH 5, 20°C): 101 µg/mL
- Water solubility ([6]; pH 7, 20°C): 60 µg/mL
- Solubility at pH 7 (input for PEC) ([6]; pH 7): 60 mg/L
- Water solubility ([6]; pH 9, 20°C): 70 µg/mL
- Vapour pressure [7]: 3.46 × 10^–2 at 25 °C Pa
- Dissociation constant [8]: 4.56 at 22 °C
- conclusion on toxicological profile [9]: not genotoxic, carcinogenic, and does not cause developmental toxicity in the offspring
